ChEMBL document CHEMBL1125602, “Inhibitors of the protease from human immunodeficiency virus: design and modeling of a compound containing a dihydroxyethylene isostere insert with high binding affinity and effective antiviral activity” (J Med Chem, 1991)

Experiments:
[1] = molecular target: Human immunodeficiency virus type 1 protease (Human immunodeficiency virus 1, UniProt Q72874); assay: Inhibitory activity against HIV-1 protease
Outline: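 Recombinant HIV-1 protease refolded from E. coli inclusion bodies; substrate GSP (H-Val-Ser-Gln-Asn-Tyr-Pro-Ile-Val-OH) at 2.5 mM. Run at 30 °C in 100 mM sodium acetate pH 5.5 with 10% glycerol, 5% ethylene glycol, 0.1% Nonidet P-40. Inhibitor added before enzyme, five to seven concentrations. Stopped at 30 min with TFA, products by HPLC; Ki from Dixon plots.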

[2] = The compound was tested for its antiviral activity against vaccinia virus in CV-1 monkey cells at 10 uM; type: functional; details: Cercopithecidae

With `CC[C@H](C)[C@H](NC(=O)[C@@H](Cc1ccccc1)[C@@H](O)[C@H](O)[C@H](Cc1ccccc1)NC(=O)[C@H](Cc1c[nH]cn1)NC(=O)COc1cccc2ccccc12)C(=O)NCc1ccccn1` the Ki [1] was 12 nM.

For `CC[C@H](C)[C@H](NC(=O)[C@H](C(C)C)[C@@H](O)[C@H](O)[C@H](CC1CCCCC1)NC(=O)[C@H](Cc1c[nH]cn1)NC(=O)CN)C(=O)NCc1ccccn1`, the inhibition at 10 µM [2] was 0% and the Ki [1] was 11 nM.

For `CC[C@H](C)[C@H](NC(=O)[C@H](C(C)C)[C@@H](O)[C@H](O)[C@H](CC(C)C)NC(=O)[C@H](Cc1c[nH]cn1)NC(=O)COc1ccccc1)C(=O)NCc1ccccn1`, the Ki [1] was 5 nM.

`CC[C@H](C)[C@H](NC(=O)[C@@H](CC(C)C)[C@@H](O)[C@H](O)[C@H](CC(C)C)NC(=O)[C@H](Cc1c[nH]cn1)NC(=O)COc1cccc2ccccc12)C(=O)NCc1ccccn1` gave a Ki [1] of 220 nM.

For `CC[C@H](C)[C@H](NC(=O)[C@H](C(C)C)[C@H](O)[C@H](O)[C@H](CC(C)C)NC(=O)[C@H](Cc1c[nH]cn1)NC(=O)[C@@H](Cc1ccccc1)NC(=O)OC(C)(C)C)C(=O)NCc1ccccn1`, the Ki [1] was 500 nM.

Molecule `CC[C@H](C)[C@H](NC(=O)[C@H](C(C)C)[C@@H](O)[C@H](O)[C@H](CC(C)C)NC(=O)[C@H](Cc1c[nH]cn1)NC(=O)COc1cccc2ccccc12)C(=O)NCc1ccccn1` has a Ki [1] of 5 nM.

In the case of `CC[C@H](C)[C@H](NC(=O)[C@H](CC(C)C)[C@@H](O)[C@H](O)[C@H](CC1CCCCC1)NC(=O)[C@H](Cc1c[nH]cn1)NC(=O)COc1cccc2ccccc12)C(=O)NCc1ccccn1`, the Ki [1] is reported as 5 nM.

In the case of `CC[C@H](C)[C@H](NC(=O)[C@H](C(C)C)[C@@H](O)[C@H](O)[C@H](CC1CCCCC1)NC(=O)[C@H](Cc1c[nH]cn1)NC(=O)COc1cccc2ccccc12)C(=O)NCc1ccccn1`, the Ki [1] is reported as < 1 nM.

With `CC[C@H](C)[C@H](NC(=O)[C@H](CC(C)C)[C@@H](O)[C@H](O)[C@H](CC(C)C)NC(=O)[C@H](Cc1c[nH]cn1)NC(=O)COc1cccc2ccccc12)C(=O)NCc1ccccn1` the Ki [1] was 7 nM.

With `CC[C@H](C)[C@H](NC(=O)[C@H](C(C)C)[C@@H](O)[C@H](O)[C@H](CC(C)C)NC(=O)[C@H](Cc1c[nH]cn1)NC(=O)[C@@H](Cc1ccccc1)NC(=O)OC(C)(C)C)C(=O)NCc1ccccn1` the Ki [1] was 28 nM.

In the case of `CC[C@H](C)[C@H](NC(=O)[C@H](C(C)C)[C@@H](O)[C@H](O)[C@H](CC1CCCCC1)NC(=O)CC1CCCCC1)C(=O)NCc1ccccn1`, the inhibition at 10 µM [2] is reported as 80% and the Ki [1] is reported as 22 nM.

With `CC[C@H](C)[C@H](NC(=O)[C@H](C(C)C)[C@@H](O)[C@H](O)[C@H](CC1CCCCC1)NC(=O)[C@H](Cc1c[nH]cn1)NC(=O)CO)C(=O)NCc1ccccn1` the inhibition at 10 µM [2] was 0% and the Ki [1] was 4 nM.

`CC[C@H](C)[C@H](NC(=O)[C@H](CC1CCCCC1)[C@@H](O)[C@H](O)[C@H](CC1CCCCC1)NC(=O)[C@H](Cc1c[nH]cn1)NC(=O)COc1cccc2ccccc12)C(=O)NCc1ccccn1` gave a Ki [1] of 26 nM.

For `CC[C@H](C)[C@H](NC(=O)[C@H](C(C)C)[C@@H](O)[C@H](O)[C@H](CC1CCCCC1)NC(=O)[C@H](Cc1c[nH]cn1)NC(=O)COc1ccccc1)C(=O)NCc1ccccn1`, the inhibition at 10 µM [2] was 100% and the Ki [1] was 2 nM.
